Results on two molecules are retold here after ChEMBL document CHEMBL2016466, “Design, synthesis, and biological evaluation of new diaminoquinazolines as β-catenin/Tcf4 pathway inhibitors” (J Med Chem, 2012).

A short description of series [1]: Ratio of IC50 for human HCT116 cells to IC50 for […]/TCF4 pathway expressed in HCT116 cells. In kind it is cell-based. The following applies: HCT-116.
In series [2] the target is TCF4/beta-catenin (Homo sapiens, UniProt P35222+Q9NQB0). Briefly: Inhibition of beta-catenin/TCF4 pathway expressed in HCT116 cells containing delta45S mutant after 24 hrs by luciferase reporter gene assay. In kind it is cell-based. The note with it: hct-116. An outline of the steps:
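HCT116 cells at 1 × 10⁴/well, cotransfected with 50 ng TOP-FLASH reporter (Tcf4 binding sites) and 50 ng pTK-β-gal as internal control. At 4 h post-transfection, fresh medium with compound at various concentrations was added. Firefly luciferase was read 24 h after compound addition, normalized to β-galactosidase and expressed as a percentage of control luciferase activity.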
For orientation: Reporter assays use an easily measured gene product as a stand-in for the process of interest.

For series [3], the system named is SW480. The experiment in a line: Growth inhibition of human SW480 cells assessed as viable cells after 3 days using resazurin by […] assay. In kind it is functional, cell-based. The note with it: SW480, 72 h. The procedure, abridged:
(§1)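 Cells grown in RPMI 1640 + 10% FBS + penicillin/streptomycin, trypsinized and seeded at 2 × 10³ cells/well. Compound added 24 h later as a concentration curve starting at 10 μg/mL with nine further 2-fold dilutions. After 3 days of exposure, viability was read with CellTiter-Blue (resazurin to resorufin). IC50 is the average of three separate experiments.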

For series [4], the system named is HCT-116. Briefly: Growth inhibition of human HCT116 cells assessed as viable cells after 3 days using resazurin by […] assay. The series is classed as functional, cell-based. The following applies: HCT-116, 72 h. The procedure, abridged: as §1
Background: Resazurin is reduced to fluorescent resorufin, in cell work by metabolically active cells.

A short description of series [5]: Solubility of the compound in water. In kind it is physicochemical. The note with it: buffer.

Chain of TCF4/beta-catenin (P35222 2-781 limits assumed, stated change not applied): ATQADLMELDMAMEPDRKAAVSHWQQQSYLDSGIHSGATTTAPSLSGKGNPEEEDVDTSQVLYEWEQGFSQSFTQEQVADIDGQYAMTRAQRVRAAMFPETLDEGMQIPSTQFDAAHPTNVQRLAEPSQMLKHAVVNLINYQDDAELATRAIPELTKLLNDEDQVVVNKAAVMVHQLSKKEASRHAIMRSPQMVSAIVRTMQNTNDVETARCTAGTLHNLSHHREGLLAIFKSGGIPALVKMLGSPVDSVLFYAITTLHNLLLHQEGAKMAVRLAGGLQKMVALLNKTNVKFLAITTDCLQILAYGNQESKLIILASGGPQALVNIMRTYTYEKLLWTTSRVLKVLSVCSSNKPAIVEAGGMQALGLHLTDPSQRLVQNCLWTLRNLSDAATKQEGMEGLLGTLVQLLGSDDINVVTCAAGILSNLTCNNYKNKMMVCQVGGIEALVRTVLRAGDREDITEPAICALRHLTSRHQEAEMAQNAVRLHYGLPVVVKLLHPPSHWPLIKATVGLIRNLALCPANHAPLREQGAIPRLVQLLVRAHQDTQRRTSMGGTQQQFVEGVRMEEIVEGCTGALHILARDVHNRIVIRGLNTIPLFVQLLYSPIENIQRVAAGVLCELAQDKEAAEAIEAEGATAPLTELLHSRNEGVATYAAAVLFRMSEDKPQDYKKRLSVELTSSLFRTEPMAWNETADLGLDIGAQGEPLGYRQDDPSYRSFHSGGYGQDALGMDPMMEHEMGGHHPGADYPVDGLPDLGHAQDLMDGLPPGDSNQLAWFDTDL
Chain of TCF4/beta-catenin (Q9NQB0 whole entry, stated change not applied): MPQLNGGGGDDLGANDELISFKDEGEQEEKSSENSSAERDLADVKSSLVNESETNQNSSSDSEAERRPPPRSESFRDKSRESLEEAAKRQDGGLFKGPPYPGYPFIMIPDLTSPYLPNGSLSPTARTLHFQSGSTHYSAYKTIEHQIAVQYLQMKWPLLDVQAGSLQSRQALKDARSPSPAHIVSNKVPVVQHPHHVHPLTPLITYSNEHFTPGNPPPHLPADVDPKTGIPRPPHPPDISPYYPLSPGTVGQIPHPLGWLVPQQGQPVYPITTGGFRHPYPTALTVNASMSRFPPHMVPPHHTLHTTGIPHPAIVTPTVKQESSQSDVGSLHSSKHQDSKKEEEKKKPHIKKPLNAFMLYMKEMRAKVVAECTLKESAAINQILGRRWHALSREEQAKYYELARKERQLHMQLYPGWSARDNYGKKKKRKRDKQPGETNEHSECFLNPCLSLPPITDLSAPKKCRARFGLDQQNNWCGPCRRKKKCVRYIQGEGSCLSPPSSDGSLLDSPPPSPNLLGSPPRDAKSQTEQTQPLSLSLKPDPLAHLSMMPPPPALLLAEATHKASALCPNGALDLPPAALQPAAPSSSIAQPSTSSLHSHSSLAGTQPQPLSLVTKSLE

With `CCCNc1nc(NCc2ccc(NC(=O)c3ccc(F)cc3)cc2)c2ccccc2n1`, in series [1], the Ratio IC50 was determined as 2. In addition, the IC50 in series [2] came out at 2500 nM; in series [3], 2000 nM; in series [4], 1700 nM.
With `CCCNc1nc(NCc2ccc(C(=O)Nc3ccc(F)cc3)cc2)c2cc(C)ccc2n1`, the IC50 in series [3] worked out at 1300 nM; in series [4] it was 1200 nM. The solubility entry in series [5] is “soluble”.

The IC50 is the concentration that inhibits the measured activity by half.
